From ChEMBL document CHEMBL1781924, “Inhibitors of the NF-kappaB activation pathway from Cryptocarya rugulosa” (J Nat Prod, 2009)
pIC50: −log10 of the molar value. Activity calls are given as the source filed them. The calls are words filed in the database; no cut-off is given here.

Columns and labels:
OCI-Ly3 [1] = test: Induction of IkappaB in human OCI-LY3 cells assessed as fold increase in luciferase reporter gene; assay type: functional, cell-based
OCI-Ly3 [2] = test: Induction of IkappaB in human OCI-LY3 cells assessed as fold increase in luciferase reporter gene after 10 hrs; assay type: functional, cell-based; conditions: TDE = time-dependent effect
[3] = molecular target: T1, Inhibitor of nuclear factor kappa-B kinase subunit beta (Homo sapiens) (UniProt O14920); test: Inhibition of IKK-beta in human OCI-LY19 cells assessed as decrease in renilla values at 10 ug/ml after 10 hrs by IkB-photinus/Renilla assay; assay type: cell-based
T1 sequence (whole entry): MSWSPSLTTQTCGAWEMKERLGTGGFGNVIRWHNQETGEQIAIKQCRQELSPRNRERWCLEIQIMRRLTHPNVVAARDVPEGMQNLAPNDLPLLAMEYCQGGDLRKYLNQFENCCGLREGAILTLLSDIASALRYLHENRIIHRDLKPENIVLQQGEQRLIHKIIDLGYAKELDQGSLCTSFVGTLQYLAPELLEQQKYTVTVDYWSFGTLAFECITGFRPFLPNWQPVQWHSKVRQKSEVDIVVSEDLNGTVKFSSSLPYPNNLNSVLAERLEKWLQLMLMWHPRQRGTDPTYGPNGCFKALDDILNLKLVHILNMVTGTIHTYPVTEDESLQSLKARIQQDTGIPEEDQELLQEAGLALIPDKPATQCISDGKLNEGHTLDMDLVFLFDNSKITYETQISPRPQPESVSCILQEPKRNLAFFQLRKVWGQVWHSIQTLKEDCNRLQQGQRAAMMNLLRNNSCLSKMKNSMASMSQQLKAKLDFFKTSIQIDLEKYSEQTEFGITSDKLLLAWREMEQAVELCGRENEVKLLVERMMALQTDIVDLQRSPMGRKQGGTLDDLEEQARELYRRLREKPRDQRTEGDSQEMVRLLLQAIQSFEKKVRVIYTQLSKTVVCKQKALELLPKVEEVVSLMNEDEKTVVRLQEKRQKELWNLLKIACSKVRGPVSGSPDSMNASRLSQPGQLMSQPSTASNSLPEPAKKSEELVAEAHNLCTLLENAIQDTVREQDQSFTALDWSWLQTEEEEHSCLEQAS
How it was run: (§1)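 OCI-Ly3, OCI-Ly10 and OCI-Ly19 cells stably coexpressing an IκB-Photinus fusion reporter and unmodified Renilla luciferase, in phenol red-free IMDM with 20% heparinized human plasma. Cells were exposed to compound at 37 °C, 5% CO2 for 2.5, 5 or 10 h, then pelleted, lysed and given dual luciferase substrates. Photinus/Renilla ratio and Renilla alone were normalized to the untreated control mean.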

[4] = molecular target: T1, Inhibitor of nuclear factor kappa-B kinase subunit beta (Homo sapiens); test: Inhibition of IKK-beta in human OCI-LY3 cells assessed as decrease in renilla values at 2.5 to 5 ug/ml after 10 hrs by IkB-photinus/Renilla assay; assay type: cell-based; conditions: 5 to 10 ug/ml, in the assay text read “at 5 to 10 ug/ml” for “at 2.5 to 5 ug/ml”; how it was run: as §1
[5] = molecular target: T1, Inhibitor of nuclear factor kappa-B kinase subunit beta (Homo sapiens); test: Inhibition of IKK-beta in human OCI-LY19 cells assessed as decrease in renilla values at 10 ug/ml after 2.5 to 10 hrs by IkB-photinus/Renilla assay; assay type: cell-based; how it was run: as §1
[6] = molecular target: T1, Inhibitor of nuclear factor kappa-B kinase subunit beta (Homo sapiens); test: Inhibition of IKK-beta in human OCI-LY10 cells assessed as decrease in renilla values at 2.5 to 10 ug/ml after 10 hrs by IkB-photinus/Renilla assay; assay type: cell-based; how it was run: as §1
OCI-Ly3 [7] = test: Induction of IkappaB in human OCI-LY3 cells assessed as fold increase in luciferase reporter gene at 11 uM; assay type: functional, cell-based
K562 [8] = test: Cytotoxicity against human K562 cells; assay type: functional, cell-based
OCI-Ly3 [9] = test: Induction of IkappaB in human OCI-LY3 cells assessed as fold increase in luciferase reporter gene at 16 uM; assay type: functional, cell-based
KB = test: Cytotoxicity against human KB cells; assay type: functional, cell-based
K562 [10] = test: Cytotoxicity against doxorubicin-resistant human K562 cells; assay type: functional, cell-based

SMILES	Activity (OCI-Ly3 [1])	Activity (OCI-Ly3 [2])	inhibition [3]	inhibition [4]	inhibition [5]	inhibition [6]	Activity (OCI-Ly3 [7])	pIC50 (K562 [8])	Activity (OCI-Ly3 [9])	pIC50 (KB)	pIC50 (K562 [10])
O=C(/C=C/C[C@@H]1CC=CC(=O)O1)CCc1ccccc1	Dose-dependent effect	tde	inactive	Active	Active	Active	Active	–	–	–	–
O=C1C[C@@H]2/C(=C(O)\C=C\c3ccccc3)C(=O)C=C[C@@H]2O1 [CRYPTOCARYONE]	Dose-dependent effect	tde	–	–	–	–	–	5.74	Active	5.74	5.74
